Reference: ChEMBL document CHEMBL2413022, “3-Aryl-4-acyloxyethoxyfuran-2(5H)-ones as inhibitors of tyrosyl-tRNA synthetase: synthesis, molecular docking and antibacterial evaluation” (Bioorg Med Chem, 2013)
pIC50: −log10 of the molar value. Values after ≈ are worked out from the molar mass of the structure shown.

Columns and labels:
[1] = Inhibition of Staphylococcus aureus tyrosyl-tRNA synthetase expressed in Escherichia coli using L-[ring-3,5-3H] tyrosine as substrate preincubated for 10 mins by liquid scintillation counting analysis
Outline: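 Enzyme purified to about 98% (SDS–PAGE). Aminoacylation at 37 °C, final 100 mM Tris/Cl pH 7.9, 50 mM KCl. TyrRS (0.2 nM) preincubated with a range of inhibitor concentrations for 10 min at room temperature, then pre-warmed mixture added. Aliquots quenched in ice-cold 7% TCA at set intervals, filtered, counted by liquid scintillation.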

[2] = test system: Candida albicans; assay: Antifungal activity against Candida albicans ATCC 10231 by MTT assay; assay type: functional
Outline: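 LB medium; inoculum about 10⁵ cfu/mL with serially diluted compound (medium-only blank), incubated at 28 °C. MTT in PBS (3 mg/mL) added, 4–5 h at room temperature. Dye extracted 8–10 h in 10% SDS with 5% isopropanol and HCl. OD read at 570 nm, control OD 1.0–2.0; MIC50 from absorbance.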

[3] = test system: Staphylococcus aureus; assay: Antibacterial activity against Staphylococcus aureus ATCC 25923 by MTT assay; assay type: functional
Outline: (§1)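 LB medium; inoculum about 10⁵ cfu/mL added to serially diluted compound (medium-only blank) and incubated at 37 °C. Then MTT in PBS (3 mg/mL) added, 4–5 h at room temperature. Medium removed, dye extracted 8–10 h in 10% SDS with 5% isopropanol and HCl. Read OD 570 nm, control OD kept at 1.0–2.0; MIC50 taken from absorbance.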

[4] = test system: Escherichia coli; assay: Antibacterial activity against Escherichia coli ATCC 35218 by MTT assay; assay type: functional; outline: as §1
[5] = test system: Pseudomonas aeruginosa; assay: Antibacterial activity against Pseudomonas aeruginosa ATCC 27853 by MTT assay; assay type: functional; outline: as §1

Row | SMILES | pIC50 [1] | MIC50 [2] | MIC50 [3] | MIC50 [4] | MIC50 [5]
1 | COc1ccc(CC(=O)OCCOC2=C(c3ccccc3)C(=O)OC2)cc1OC | 4.08 | 92.3 µg/mL (≈ 232 µM) | > 100 µg/mL | > 100 µg/mL | > 100 µg/mL
2 | O=C1OCC(OCCOC(=O)c2cc(Cl)ccc2Cl)=C1c1ccccc1 | 5.28 | > 100 µg/mL | 24.8 µg/mL (≈ 63.1 µM) | 13.9 µg/mL (≈ 35.3 µM) | 2.9 µg/mL (≈ 7.37 µM)
3 | O=C1OCC(OCCOC(=O)c2cccc([N+](=O)[O-])c2)=C1c1ccccc1 | < 4.00 | > 100 µg/mL | > 100 µg/mL | 9.4 µg/mL (≈ 25.5 µM) | > 100 µg/mL
4 | O=C1OCC(OCCOC(=O)c2ccccc2Cl)=C1c1ccccc1 | 4.25 | > 100 µg/mL | 72.9 µg/mL (≈ 203 µM) | 17.9 µg/mL (≈ 49.9 µM) | 52.7 µg/mL (≈ 147 µM)
5 | O=C1OCC(OCCOC(=O)c2ccc3ccccc3c2)=C1c1ccccc1 | 4.75 | > 100 µg/mL | 21.9 µg/mL (≈ 58.5 µM) | > 100 µg/mL | 18.1 µg/mL (≈ 48.3 µM)
6 | O=C1OCC(OCCOC(=O)c2ccc(Cl)c(Cl)c2)=C1c1ccccc1 | 4.48 | 95.4 µg/mL (≈ 243 µM) | 19.9 µg/mL (≈ 50.6 µM) | 2.9 µg/mL (≈ 7.37 µM) | 22.7 µg/mL (≈ 57.7 µM)
7 | O=C1OCC(OCCOC(=O)c2ccc3cc(O)ccc3c2)=C1c1ccccc1 | 4.77 | > 100 µg/mL | 16.1 µg/mL (≈ 41.2 µM) | > 100 µg/mL | 15.8 µg/mL (≈ 40.5 µM)
8 | O=C1OCC(OCCOC(=O)c2cccnc2)=C1c1ccccc1 | 4.59 | > 100 µg/mL | 22.8 µg/mL (≈ 70.1 µM) | 18.6 µg/mL (≈ 57.2 µM) | 44.8 µg/mL (≈ 138 µM)
9 | Cc1ccccc1C(=O)OCCOC1=C(c2ccccc2)C(=O)OC1 | < 4.00 | > 100 µg/mL | > 100 µg/mL | 19.3 µg/mL (≈ 57 µM) | 90.2 µg/mL (≈ 267 µM)
10 | COc1ccccc1C(=O)OCCOC1=C(c2ccccc2)C(=O)OC1 | 4.19 | > 100 µg/mL | > 100 µg/mL | > 100 µg/mL | 73.6 µg/mL (≈ 208 µM)
11 | O=C1OCC(OCCOC(=O)c2ccc(Cl)cc2)=C1c1ccccc1 | 5.06 | 78.4 µg/mL (≈ 219 µM) | 17.2 µg/mL (≈ 47.9 µM) | > 100 µg/mL | 14.5 µg/mL (≈ 40.4 µM)
12 | CCn1cc(C(=O)O)c(=O)c2cc(F)c(N3CCNCC3)cc21 [NORFLOXACIN] | – | – | – | – | 2.1 µg/mL (≈ 6.58 µM)
13 | O=C1OCC(OCCOC(=O)c2ccc(O)cc2)=C1c1ccccc1 | 4.95 | 23 µg/mL (≈ 67.6 µM) | 23.3 µg/mL (≈ 68.5 µM) | 19.5 µg/mL (≈ 57.3 µM) | 21.3 µg/mL (≈ 62.6 µM)
14 | O=C1OCC(OCCOC(=O)c2ccccc2[N+](=O)[O-])=C1c1ccccc1 | 4.74 | > 100 µg/mL | 24.3 µg/mL (≈ 65.8 µM) | 17.5 µg/mL (≈ 47.4 µM) | 35.5 µg/mL (≈ 96.1 µM)
15 | CCCC(=O)OCCOC1=C(c2ccccc2)C(=O)OC1 | 4.07 | 88.7 µg/mL (≈ 306 µM) | 41.3 µg/mL (≈ 142 µM) | > 100 µg/mL | 98.1 µg/mL (≈ 338 µM)
16 | CCCCCC(=O)OCCOC1=C(c2ccccc2)C(=O)OC1 | 4.32 | 21.4 µg/mL (≈ 67.2 µM) | 43 µg/mL (≈ 135 µM) | > 100 µg/mL | 60.8 µg/mL (≈ 191 µM)
17 | O=C1OCC(OCCOC(=O)c2ccccc2O)=C1c1ccccc1 | 4.38 | > 100 µg/mL | 24.9 µg/mL (≈ 73.2 µM) | 15.7 µg/mL (≈ 46.1 µM) | 47.8 µg/mL (≈ 140 µM)
18 | O=C1OCC(OCCOC(=O)c2ccc([N+](=O)[O-])cc2)=C1c1ccccc1 | 5.28 | 2.7 µg/mL (≈ 7.31 µM) | 24.5 µg/mL (≈ 66.3 µM) | 5 µg/mL (≈ 13.5 µM) | 11.4 µg/mL (≈ 30.9 µM)
19 | O=C(Cc1cccc(Cl)c1)OCCOC1=C(c2ccccc2)C(=O)OC1 | < 4.00 | > 100 µg/mL | > 100 µg/mL | > 100 µg/mL | 83.1 µg/mL (≈ 223 µM)
20 | Cc1ccc(C(=O)OCCOC2=C(c3ccccc3)C(=O)OC2)cc1 | 4.75 | 23.4 µg/mL (≈ 69.2 µM) | 18.3 µg/mL (≈ 54.1 µM) | > 100 µg/mL | 37.7 µg/mL (≈ 111 µM)
21 | O=C1OCC(OCCOC(=O)c2ccc(O)c(O)c2)=C1c1ccccc1 | 4.12 | > 100 µg/mL | 19.9 µg/mL (≈ 55.8 µM) | > 100 µg/mL | > 100 µg/mL
22 | CC(=O)N1CCN(c2ccc(OCC3COC(Cn4ccnc4)(c4ccc(Cl)cc4Cl)O3)cc2)CC1 (centres undefined) [KETOCONAZOLE] | – | 3.8 µg/mL (≈ 7.15 µM) | – | – | –
23 | O=C1OCC(OCCOC(=O)c2ccccc2)=C1c1ccccc1 | 4.89 | > 100 µg/mL | 17.8 µg/mL (≈ 54.9 µM) | > 100 µg/mL | 13.4 µg/mL (≈ 41.3 µM)
24 | O=C1OCC(OCCOC(=O)c2cccc(C(F)(F)F)c2)=C1c1ccccc1 | 5.37 | > 100 µg/mL | 17.5 µg/mL (≈ 44.6 µM) | 23.3 µg/mL (≈ 59.4 µM) | 2.4 µg/mL (≈ 6.12 µM)
25 | CCCCCCCC(=O)OCCOC1=C(c2ccccc2)C(=O)OC1 | 4.39 | > 100 µg/mL | > 100 µg/mL | 48.8 µg/mL (≈ 141 µM) | 56.8 µg/mL (≈ 164 µM)
26 | O=C(Cc1ccc(F)cc1)OCCOC1=C(c2ccccc2)C(=O)OC1 | 4.03 | > 100 µg/mL | 16.5 µg/mL (≈ 46.3 µM) | > 100 µg/mL | > 100 µg/mL
27 | O=C(Cc1ccc(O)cc1)OCCOC1=C(c2ccccc2)C(=O)OC1 | < 4.00 | > 100 µg/mL | 22.5 µg/mL (≈ 63.5 µM) | 53.6 µg/mL (≈ 151 µM) | 68.1 µg/mL (≈ 192 µM)
28 | O=C1OCC(OCCOC(=O)c2ccc(Cl)cc2Cl)=C1c1ccccc1 | 4.78 | 22.9 µg/mL (≈ 58.2 µM) | 18.2 µg/mL (≈ 46.3 µM) | 12.8 µg/mL (≈ 32.6 µM) | 21.3 µg/mL (≈ 54.2 µM)
29 | O=C(Cc1ccc(O)cc1)OCCOC1=C(c2ccc(Cl)cc2)C(=O)OC1 | 5.10 | > 100 µg/mL | 27.4 µg/mL (≈ 70.5 µM) | > 100 µg/mL | 15.5 µg/mL (≈ 39.9 µM)

Now from value to compound:

Row | pIC50 [1] | MIC50 [2] | MIC50 [3] | MIC50 [4] | MIC50 [5] | SMILES
30 | 5.03 | > 100 µg/mL | 13.3 µg/mL (≈ 32.7 µM) | 45.6 µg/mL (≈ 112 µM) | 17.7 µg/mL (≈ 43.5 µM) | O=C(Cc1ccc(Cl)cc1)OCCOC1=C(c2ccc(Cl)cc2)C(=O)OC1
31 | 5.24 | 15.6 µg/mL (≈ 39.9 µM) | 14.9 µg/mL (≈ 38.1 µM) | > 100 µg/mL | 13.2 µg/mL (≈ 33.8 µM) | O=C(Cc1ccc(F)cc1)OCCOC1=C(c2ccc(Cl)cc2)C(=O)OC1
32 | 5.96 | 2.5 µg/mL (≈ 6.14 µM) | 5.2 µg/mL (≈ 12.8 µM) | 7.6 µg/mL (≈ 18.7 µM) | 2.5 µg/mL (≈ 6.14 µM) | O=C(Cc1cccc(Cl)c1)OCCOC1=C(c2ccc(Cl)cc2)C(=O)OC1
33 | 5.46 | 4.2 µg/mL (≈ 9.3 µM) | 13.6 µg/mL (≈ 30.1 µM) | 16.6 µg/mL (≈ 36.8 µM) | 4.6 µg/mL (≈ 10.2 µM) | O=C(Cc1cccc(Br)c1)OCCOC1=C(c2ccc(Cl)cc2)C(=O)OC1
34 | 5.12 | 18.1 µg/mL (≈ 52.9 µM) | 8.2 µg/mL (≈ 24 µM) | > 100 µg/mL | 13.8 µg/mL (≈ 40.3 µM) | O=C1OCC(OCCOC(=O)c2ccc(F)cc2)=C1c1ccccc1
35 | 4.30 | > 100 µg/mL | 15.3 µg/mL (≈ 42.9 µM) | > 100 µg/mL | 36.7 µg/mL (≈ 103 µM) | O=C1OCC(OCCOC(=O)c2ccc(O)cc2O)=C1c1ccccc1
36 | 6.05 | 1.2 µg/mL (≈ 3.05 µM) | 2 µg/mL (≈ 5.09 µM) | 4.3 µg/mL (≈ 10.9 µM) | 1.5 µg/mL (≈ 3.81 µM) | O=C1OCC(OCCOC(=O)c2cccc(Cl)c2)=C1c1ccc(Cl)cc1
37 | 5.09 | > 100 µg/mL | 15.8 µg/mL (≈ 46.7 µM) | > 100 µg/mL | 16.7 µg/mL (≈ 49.4 µM) | Cc1cccc(C(=O)OCCOC2=C(c3ccccc3)C(=O)OC2)c1
38 | 5.17 | > 100 µg/mL | 2.2 µg/mL (≈ 6.17 µM) | > 100 µg/mL | 14.4 µg/mL (≈ 40.4 µM) | O=C1OCC(OCCOC(=O)c2cc(O)cc(O)c2)=C1c1ccccc1
39 | 4.78 | 13.1 µg/mL (≈ 29 µM) | 13 µg/mL (≈ 28.8 µM) | 14.3 µg/mL (≈ 31.7 µM) | 20.6 µg/mL (≈ 45.6 µM) | O=C(Cc1ccc(Br)cc1)OCCOC1=C(c2ccc(Cl)cc2)C(=O)OC1
40 | – | – | 1.5 µg/mL (≈ 3.1 µM) | 3.5 µg/mL (≈ 7.22 µM) | – | NC[C@H]1O[C@H](O[C@H]2[C@H](O)[C@@H](O[C@H]3O[C@H](CO)[C@@H](O)[C@H](N)[C@H]3O)[C@H](N)C[C@@H]2N)[C@H](O)[C@@H](O)[C@@H]1O [KANAMYCIN]
41 | 4.32 | > 100 µg/mL | 15.4 µg/mL (≈ 36.9 µM) | 78.7 µg/mL (≈ 189 µM) | 22 µg/mL (≈ 52.7 µM) | O=C(Cc1ccc(Br)cc1)OCCOC1=C(c2ccccc2)C(=O)OC1
